# EBV gp42 inh: blocks Epstein-Barr virus glycoprotein 42 binding | Q1HVG2 | Fluorescence polarization binding assay, mP read-out | inhibition, % (tested at 21.74 µM) | 0.42% of 220,000 active | AID 1085; in the data active = inhibition above about 50%
# Target sequence (Q1HVG2 whole entry, looked up): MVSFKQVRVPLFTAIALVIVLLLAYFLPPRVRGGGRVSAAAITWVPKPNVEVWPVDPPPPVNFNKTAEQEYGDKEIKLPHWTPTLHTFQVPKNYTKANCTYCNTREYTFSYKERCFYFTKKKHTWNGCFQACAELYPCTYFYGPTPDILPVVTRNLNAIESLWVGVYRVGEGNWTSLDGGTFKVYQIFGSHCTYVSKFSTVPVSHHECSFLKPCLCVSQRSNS
# WT yeast gro inh: growth inhibition of WT yeast, mitochondrial fusion screen | inhibition, % at 10 µM | mitochondrial fusion phenotypic screen, WT strain | 2.1% of 190,000 active | AID 1362; in the data active = inhibition above about 58%; tested in S. cerevisiae
# GRIN3A LBD mod: NR3A (human) ligand-binding domain modulation. Tm shift relative to glycine control, % at 25 µM. NR3A LBD differential scanning fluorimetry, Tm shift; 0% = protein alone, 100% = glycine-bound protein. AID 1259313. 2.5% of 340,000 active;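 active = melting temperature shift of at least 10% of the positive control shift, at one fixed dose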
# CHOP inhibitor: CHOP inhibition in unfolded protein response | 3.8% of 220,000 active | inhibition, % at 10 µM | CHO-K1 CHOP-promoter luciferase, tunicamycin-induced, 15-18 h | AID 2732;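 active = compounds that reduced the stress-induced luciferase reporter signal by more than about 70% of percent inhibition, limit read from the data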;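 also: 0% = tunicamycin plus vehicle and 100% = wells without tunicamycin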
# MPTP block: permeability transition pore inhibition | isolated mouse mitochondria, Ca2+ swelling absorbance, 30 min | inhibition, % at 10 µM | 1.4% of 360,000 active | AID 602449;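 active = inhibition of 50% or more, scaled per plate between neutral and stimulator controls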;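 also: 0% = DMSO wells given calcium and 100% = 1 mM EGTA wells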
# Tb MetRS inh: blocks T. brucei methionyl-tRNA synthetase activity. purified T. brucei MetRS, ATP depletion, Kinase-Glo luminescence. inhibition, % at 11.9 µM. 0.4% of 360,000 active. AID 624268;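 active = inhibition above a per-plate cutoff of the control wells' mean inhibition plus 3 SD, cut at about 5.5% in these data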;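 also: 0% = DMSO wells median and 100% = median of wells with control inhibitor compound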
#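 Test system: purified T. brucei MetRS enzyme. Also added: ATP, methionine and E. coli bulk tRNA substrates. Compound: 11.9 µM single point. Schedule: 15 min enzyme-compound preincubation, 2 h reaction, 10 min detection, 25 °C. Signal: luciferase luminescence of residual ATP, Kinase-Glo. Evaluation: percent inhibition versus plate control medians. Controls: DMSO wells, low control.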
# Active calls of the source: *; / = no result shown. Rows were chosen to be rich in hits. Some 6.4% of all compounds tested hit in one or more screens of this group.
SMILES,EBV gp42 inh,WT yeast gro inh,GRIN3A LBD mod,CHOP inhibitor,MPTP block,Tb MetRS inh
O=C(Nc1ncc(Cc2ccccc2Cl)s1)C1=NCCN1,-6,73*,-4,0,0,-1
COc1ccccc1/C=N/NC(=O)C(=O)Nc1ccccc1OC(F)(F)C(F)F,16,5,-22,13,4,0
O=C(NCc1ccccc1)C1C2C=CC3(CN(Cc4cccnc4)C(=O)C13)O2 (configuration not stated),2,1,-1,14,0,0
O=C(N/N=C/c1cc(Cl)ccc1O)c1ccncc1,-1,/,-3,72*,3,0
COc1cc(/C=N/NC(=O)c2ccc(COc3cc(C)ccc3C(C)C)cc2)cc(OC)c1O,-8,23,21*,3,8,0
COc1ccc(C(c2nnnn2C(C)(C)C)N2CCN(c3nc4ccccc4s3)CC2)cc1 (configuration not stated),3,35,13*,13,-5,-1
COc1ccc(NC(=O)N2CCN(CCC#N)CC2)cc1,-11,8,1,22,1,0
O=C(c1ccco1)N1CCN(C(=O)c2oc(=O)c3ccccc3c2-c2ccccc2)CC1,-4,11,-1,24,-3,0
CCOC(=O)c1c(-c2ccc(C)o2)csc1NC(=S)NC(=O)c1ccccc1Br,-6,2,3,15,0,-1
O=C(CCCN1C(=O)/C(=C/c2cccs2)SC1=S)Nc1ccc(C(=O)O)cc1,-6,1,-3,23,-2,0
COC(=O)CN1C(=S)N(c2ccc(OC)cc2)C(=O)/C1=C/c1ccc(N2CCOCC2)cc1,75*,13,-2,10,4,-1
CNC(=O)NC(=O)CSc1nc2cc(C(=O)OC)ccc2c(=O)n1-c1ccccc1,-16,-4,-14,1,-1,0
Cc1cc(S(=O)(=O)N2CCN(c3ccc(F)cc3)CC2)ccc1-n1cnnn1,/,/,1,/,-2,0
COC(=O)c1cc2occc2n1CC(=O)Nc1cc(OC)cc(OC)c1,-5,-3,11*,1,0,-2
CCOC(=O)n1c(=O)n(Cc2ccc(Cl)cc2Cl)c2ccccc21,2,11,1,81*,0,-1
Cc1cccc(NC(=O)Nc2ccc(C#N)cc2)n1,-10,8,1,77*,-1,0
Cc1ccc(NS(=O)(=O)c2cccc(C(=O)Nc3cccnc3)c2)c(C)c1,/,/,-5,/,2,0
Cc1[nH]c2ccccc2c(=O)c1CN1CCCCC1,8,15,-2,19,-2,0
O=C(N=Nc1c(O)[nH]c2ccccc12)Nc1ccccc1,/,/,-5,/,-2,0
CCC(C)(C)C1CCc2c(sc(NC(=O)c3ccoc3C)c2C(N)=O)C1 (configuration not stated),-3,/,3,72*,1,0
Cc1n[nH]c(C)c1CCC(=O)N/N=C/c1cccc([N+](=O)[O-])c1,-2,-8,1,-2,-1,-1
O=C1N(c2ccccc2)C[C@@H]2C[C@@H](c3cc4ccccc4o3)N3CCC[C@@]123,10,17,-1,103*,-2,-1
COc1ccc(NC(=O)Nc2cc3oc4ccccc4c3cc2OC)cc1,-13,16,13*,43,7,-1
Cc1cccc(OCC(O)Cn2c(=N)n(Cc3ccccc3)c3ccccc32)c1 (configuration not stated),-9,/,0,35,2,-1
Cc1c(NS(C)(=O)=O)cccc1-c1nc2cccnc2s1,-12,/,-1,14,1,-1
SMILES,EBV gp42 inh,WT yeast gro inh,GRIN3A LBD mod,CHOP inhibitor,MPTP block,Tb MetRS inh
FC(F)(F)c1nc(-c2ccncc2)ncc1-c1nnnn1-c1ccccc1,-6,23,2,29,3,-1
CN1CCN(c2nc3ccccc3nc2C(C#N)C(=O)OC2CCCCC2)CC1 (configuration not stated),-4,35,1,72*,-5,-1
O=C1OC(c2ccc(F)cc2)=C/C1=C\c1ccc(O)cc1,/,/,17*,/,4,-1
CC1=CC(C)C(COC(=O)CN2CCCCC2)C(C)C1 (configuration not stated),-12,/,11*,0,3,0
CC(C)c1cccc(OCCN2CCCC2)c1,/,/,1,/,0,0
COc1ccc(C)cc1NC(=O)C(NCC1CCCO1)c1ccccc1 (configuration not stated),-5,-3,15*,0,0,-1
C[C@@H]1CN([C@H](C)CO)C(=O)c2cccc(NC(=O)Nc3ccc(F)cc3)c2O[C@H]1CN(C)C(=O)Nc1ccc(C(F)(F)F)cc1,/,/,15*,/,0,0
CCCCn1c(N)c(N(Cc2ccccc2)C(=O)COc2ccccc2F)c(=O)[nH]c1=O,/,/,3,/,-1,0

# Screening results deposited in PubChem BioAssay by several laboratories.
